Measured values taken from ChEMBL document CHEMBL4190394, “Discovery of Novel Pazopanib-Based HDAC and VEGFR Dual Inhibitors Targeting Cancer Epigenetics and Angiogenesis Simultaneously” (J Med Chem, 2018).
pIC50: −log10 of the molar value. Activity calls are given as the source filed them. No cut-off for these calls is given here.

Experiments:
[1] = MRT (0 to t) in Sprague-Dawley rat at 10 mg/kg, po by LC-MS/MS analysis; format: ADME, organism-based; settings: in vivo
How it was run: (§1)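 Sprague–Dawley rats (N = 6) dosed with the hydrochloride salt, 2 mg/kg IV or 10 mg/kg PO. Jugular vein blood drawn at set time points and kept on ice. Plasma separated by centrifugation, stored at -80 °C, and quantified by LC-MS/MS.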

[2] = target: Fibroblast growth factor receptor 1 (Homo sapiens, UniProt P11362); experiment: Inhibition of FGFR1 (unknown origin) after 40 mins by kinase-Glo assay
Chain of Fibroblast growth factor receptor 1 (P11362 whole entry): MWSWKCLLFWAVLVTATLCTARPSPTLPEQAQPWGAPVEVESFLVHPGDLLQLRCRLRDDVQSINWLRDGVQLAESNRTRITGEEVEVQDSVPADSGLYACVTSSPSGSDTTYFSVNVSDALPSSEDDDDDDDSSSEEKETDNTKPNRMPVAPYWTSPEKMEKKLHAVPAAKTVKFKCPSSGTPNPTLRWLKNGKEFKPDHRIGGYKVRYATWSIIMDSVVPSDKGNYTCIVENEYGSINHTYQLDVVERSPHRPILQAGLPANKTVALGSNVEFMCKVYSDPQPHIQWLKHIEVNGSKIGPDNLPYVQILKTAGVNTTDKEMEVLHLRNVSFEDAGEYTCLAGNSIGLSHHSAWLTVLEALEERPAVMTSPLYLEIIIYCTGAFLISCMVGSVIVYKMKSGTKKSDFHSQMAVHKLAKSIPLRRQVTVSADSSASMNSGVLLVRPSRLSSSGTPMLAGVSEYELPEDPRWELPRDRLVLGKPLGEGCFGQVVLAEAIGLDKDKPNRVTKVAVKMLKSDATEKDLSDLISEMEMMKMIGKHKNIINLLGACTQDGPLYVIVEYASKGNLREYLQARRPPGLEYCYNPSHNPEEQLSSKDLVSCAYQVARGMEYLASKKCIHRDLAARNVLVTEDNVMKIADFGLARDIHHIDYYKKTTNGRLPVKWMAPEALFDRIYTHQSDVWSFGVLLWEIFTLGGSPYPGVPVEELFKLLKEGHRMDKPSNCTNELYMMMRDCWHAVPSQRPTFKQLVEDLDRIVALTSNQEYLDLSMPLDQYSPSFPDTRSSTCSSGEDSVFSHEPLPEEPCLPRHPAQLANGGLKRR

[3] = Apparent volume of distribution in Sprague-Dawley rat at 2 mg/kg, iv by LC-MS/MS analysis; format: ADME, organism-based; settings: in vivo, read-out: Vz; how it was run: as §1
HT-1080 = experiment: Antiproliferative activity against human HT1080 cells after 72 hrs by MTT assay; format: functional, cell-based; settings: HT-1080, 72 h
[4] = Cmax in Sprague-Dawley rat at 2 mg/kg, iv by LC-MS/MS analysis; format: ADME, organism-based; parameters: dose 2 mg/kg, route intravenous; settings: in vivo; how it was run: as §1
[5] = target: Vascular endothelial growth factor receptor 2 (Homo sapiens, UniProt P35968); experiment: Inhibition of VEGFR-2 (unknown origin) at 0.2 uM after 40 mins by kinase-Glo assay relative to control
Chain of Vascular endothelial growth factor receptor 2 (P35968 whole entry): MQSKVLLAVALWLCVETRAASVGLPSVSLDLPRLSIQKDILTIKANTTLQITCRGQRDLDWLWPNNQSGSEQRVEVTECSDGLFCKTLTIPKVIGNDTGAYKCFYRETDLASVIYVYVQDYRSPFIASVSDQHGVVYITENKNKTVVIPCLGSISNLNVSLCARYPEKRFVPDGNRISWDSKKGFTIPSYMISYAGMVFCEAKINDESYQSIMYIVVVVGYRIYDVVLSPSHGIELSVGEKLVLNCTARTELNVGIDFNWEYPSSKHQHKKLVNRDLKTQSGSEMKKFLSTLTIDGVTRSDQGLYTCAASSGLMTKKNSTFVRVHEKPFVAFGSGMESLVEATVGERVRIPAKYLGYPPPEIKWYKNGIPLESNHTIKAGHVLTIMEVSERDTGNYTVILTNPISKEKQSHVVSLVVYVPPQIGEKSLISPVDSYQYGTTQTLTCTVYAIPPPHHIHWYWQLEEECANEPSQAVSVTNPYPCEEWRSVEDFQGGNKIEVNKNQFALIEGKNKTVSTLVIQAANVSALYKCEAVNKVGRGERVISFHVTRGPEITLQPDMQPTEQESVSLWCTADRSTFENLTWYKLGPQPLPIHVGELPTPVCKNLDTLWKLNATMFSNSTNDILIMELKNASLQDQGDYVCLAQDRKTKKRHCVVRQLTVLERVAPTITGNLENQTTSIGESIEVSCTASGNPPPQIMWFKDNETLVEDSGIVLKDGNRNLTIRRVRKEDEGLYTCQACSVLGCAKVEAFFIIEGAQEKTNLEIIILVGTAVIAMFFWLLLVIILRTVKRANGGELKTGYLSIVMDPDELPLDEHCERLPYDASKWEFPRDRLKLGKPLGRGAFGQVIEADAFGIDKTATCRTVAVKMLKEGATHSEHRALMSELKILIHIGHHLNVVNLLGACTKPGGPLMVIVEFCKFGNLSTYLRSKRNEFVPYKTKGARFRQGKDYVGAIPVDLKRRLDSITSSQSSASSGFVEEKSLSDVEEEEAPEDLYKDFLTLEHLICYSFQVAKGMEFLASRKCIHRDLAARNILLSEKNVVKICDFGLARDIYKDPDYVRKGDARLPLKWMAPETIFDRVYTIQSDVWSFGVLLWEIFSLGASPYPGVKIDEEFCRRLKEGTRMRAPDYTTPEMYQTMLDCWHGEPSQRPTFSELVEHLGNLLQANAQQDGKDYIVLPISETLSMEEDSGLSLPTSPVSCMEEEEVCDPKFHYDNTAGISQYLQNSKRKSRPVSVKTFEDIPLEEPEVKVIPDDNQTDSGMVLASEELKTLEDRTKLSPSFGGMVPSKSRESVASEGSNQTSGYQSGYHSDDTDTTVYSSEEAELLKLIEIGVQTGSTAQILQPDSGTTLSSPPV
How it was run: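 VEGFR-2 tested at a single 200 nM concentration in a Kinase-Glo assay. Compound, kinase, substrate and ATP incubated 40 min at room temperature, then Kinase-Glo reagent added for 15 min and luminescence read. Inhibition rate reported. Replicates n ≥ 2.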

[6] = target: Vascular endothelial growth factor receptor 3 (Homo sapiens, UniProt P35916); experiment: Inhibition of VEGFR-3 (unknown origin) after 40 mins by kinase-Glo assay
Chain of Vascular endothelial growth factor receptor 3 (P35916 whole entry): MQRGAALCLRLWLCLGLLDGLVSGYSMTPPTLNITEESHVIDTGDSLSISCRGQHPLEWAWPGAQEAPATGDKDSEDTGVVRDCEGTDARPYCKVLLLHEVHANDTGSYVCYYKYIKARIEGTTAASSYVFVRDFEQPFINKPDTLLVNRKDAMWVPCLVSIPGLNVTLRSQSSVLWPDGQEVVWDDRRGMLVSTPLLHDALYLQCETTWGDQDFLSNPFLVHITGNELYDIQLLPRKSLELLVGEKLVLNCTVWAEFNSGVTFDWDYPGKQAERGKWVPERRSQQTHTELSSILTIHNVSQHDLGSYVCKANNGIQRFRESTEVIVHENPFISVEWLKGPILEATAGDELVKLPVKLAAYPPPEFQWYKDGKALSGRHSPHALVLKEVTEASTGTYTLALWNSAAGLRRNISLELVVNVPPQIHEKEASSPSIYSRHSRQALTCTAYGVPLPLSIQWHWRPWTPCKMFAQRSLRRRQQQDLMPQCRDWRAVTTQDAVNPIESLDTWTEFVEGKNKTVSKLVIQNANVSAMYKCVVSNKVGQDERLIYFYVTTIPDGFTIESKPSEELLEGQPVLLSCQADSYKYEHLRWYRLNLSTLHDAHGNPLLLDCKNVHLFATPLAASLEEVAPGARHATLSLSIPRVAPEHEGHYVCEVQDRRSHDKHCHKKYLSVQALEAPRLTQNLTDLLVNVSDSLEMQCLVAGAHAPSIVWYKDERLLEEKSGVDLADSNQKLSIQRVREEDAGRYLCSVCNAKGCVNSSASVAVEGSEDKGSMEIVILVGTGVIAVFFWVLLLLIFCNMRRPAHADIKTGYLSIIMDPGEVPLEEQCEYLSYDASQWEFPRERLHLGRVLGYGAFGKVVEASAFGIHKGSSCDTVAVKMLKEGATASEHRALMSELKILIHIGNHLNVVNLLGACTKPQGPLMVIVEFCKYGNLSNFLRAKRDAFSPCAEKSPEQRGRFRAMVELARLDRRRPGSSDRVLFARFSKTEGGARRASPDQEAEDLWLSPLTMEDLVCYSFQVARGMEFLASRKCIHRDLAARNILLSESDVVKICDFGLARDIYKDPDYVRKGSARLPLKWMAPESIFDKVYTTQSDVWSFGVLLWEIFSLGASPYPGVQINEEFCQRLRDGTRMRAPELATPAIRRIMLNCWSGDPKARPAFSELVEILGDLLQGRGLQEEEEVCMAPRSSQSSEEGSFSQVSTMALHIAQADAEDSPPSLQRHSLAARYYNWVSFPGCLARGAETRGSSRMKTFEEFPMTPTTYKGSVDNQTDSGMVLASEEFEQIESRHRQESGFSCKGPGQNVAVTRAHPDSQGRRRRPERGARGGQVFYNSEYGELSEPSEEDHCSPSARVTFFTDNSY

Thoracic aorta = experiment: Antiangiogenic activity in Sprague-Dawley rat thoracic aorta ring assessed as reduction in micro-vessel growth at 5 uM treated every day for 6 days by matrigel-based inverted microscopic analysis relative to control; format: functional, tissue-based
How it was run: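 Aortas taken from 4–6-week-old Sprague–Dawley rats, cut into 1-mm rings and embedded in Matrigel. Rings held 30 min at 37 °C, 5% CO2, then treated daily for 6 days with compound or 0.5% DMSO vehicle. Microvessel outgrowth photographed on day 7 at ×200. Three independent experiments.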

Mus musculus = experiment: Toxicity in nu BALB/c mouse xenografted with human HT-29 cells assessed as reduction in body weight at 50 mg/kg , po administered for 25 consecutive days measured every day during compound dosing; format: organism-based; settings: in vivo
[7] = MRT (0 to t) in Sprague-Dawley rat at 2 mg/kg, iv by LC-MS/MS analysis; format: ADME, organism-based; settings: in vivo; how it was run: as §1
HUVEC = experiment: Antiangiogenic activity in human HUVEC cells assessed as reduction in capillary-like tubular network formation at 0.1 uM after 6 hrs by phase-contrast microscopy; format: functional, cell-based
How it was run: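 HUVECs trypsinized and seeded at 40000/well on Matrigel polymerized 0.5 h at 37 °C. Cells held 6 h at 37 °C in M199 with 5% FBS, with compound or DMSO. Tube formation viewed and photographed by phase-contrast microscopy at 200 magnification. Three independent experiments.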

MRT last [1]: 2.54 h
pIC50 [2]: 6.72
Vd [3]: 2.06 L/kg
pIC50 (HT-1080): < 5.30
Cmax [4]: 2780 ng/mL
inhibition [5]: 100%
pIC50 [6]: 7.34
MRT last [7]: 1.13 h
Compound: Cc1c2ccc(N(C)c3ccnc(Nc4ccc(C(=O)Nc5ccccc5N)cc4)n3)cc2nn1C
Activity (Thoracic aorta): Active
Activity (Mus musculus): Non-Toxic
Activity (HUVEC): Active
